This is a sample that favours compounds with a hit; in the whole collection about 2.3% have one here.
NR2E3 ag-1: NR2E3 agonists in two-hybrid cells, primary screen, cell-based, luminescence, CHO-S, Gal4-NCOR/VP16-NR2E3; Photoreceptor-specific nuclear receptor (Homo sapiens), Q9Y5X4; luciferase; inhibition of corepressor binding, % at 3.98 µM; actives 0.35% (n = 360,000); AID 602229, 2012;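 active = inhibition above the mean of all tested compounds plus 3 SD, cut at about 70% in these data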;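 note: 0% = DMSO with NR2E3 transfected cells and 100% = cells lacking NR2E3 construct; higher means lower luciferase signal from less NR2E3 corepressor binding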
CHT block: inhibitors of human choline transporter CHT | AID 488975, 2010 | CHT-expressing cells, membrane potential dye, choline response; active compounds read low | actives 0.86% (n = 310,000) | High affinity choline transporter 1 (Homo sapiens), Q9GZV3 | B-score at 10 µM;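 active = B-score over 3 SD under the library average, and starting fluorescence ratio not unusually high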;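 note: choline stimulus applied at its EC90 after an EC20 pre-addition; B-score computed on integrated fluorescence ratio after choline addition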
Target sequence (Q9GZV3 whole entry, looked up): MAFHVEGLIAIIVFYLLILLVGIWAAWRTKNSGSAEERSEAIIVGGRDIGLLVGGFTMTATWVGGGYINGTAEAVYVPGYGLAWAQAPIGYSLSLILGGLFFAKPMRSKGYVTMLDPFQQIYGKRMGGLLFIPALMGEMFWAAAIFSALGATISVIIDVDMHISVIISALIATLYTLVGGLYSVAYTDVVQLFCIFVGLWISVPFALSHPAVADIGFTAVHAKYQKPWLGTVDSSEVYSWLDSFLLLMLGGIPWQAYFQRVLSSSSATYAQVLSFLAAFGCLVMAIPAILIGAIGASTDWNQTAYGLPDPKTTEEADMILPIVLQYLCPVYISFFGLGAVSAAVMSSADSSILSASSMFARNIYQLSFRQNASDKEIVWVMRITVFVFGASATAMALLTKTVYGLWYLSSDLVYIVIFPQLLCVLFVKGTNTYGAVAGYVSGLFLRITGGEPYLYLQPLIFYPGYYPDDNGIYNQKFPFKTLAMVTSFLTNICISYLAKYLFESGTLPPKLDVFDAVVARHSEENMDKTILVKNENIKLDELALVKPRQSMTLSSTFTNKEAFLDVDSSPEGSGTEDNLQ
CHT allo act: CHT positive allosteric modulators, primary screen, cell-based, membrane potential dye, choline EC20; CHT-expressing cells; active compounds read high; LV-AA mutant CHT in HEK293 cells; B-score at 10 µM; actives 0.49% (n = 310,000); AID 488977, 2010;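 active = initial fluorescence not abnormally high and integrated response B-score, plate-corrected, over 3 SD above library mean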
NR2F2 inh: NR2F2 transcriptional activity inhibitors, primary screen, cell-based, luciferase reporter, HEK293T, luminescence; AID 686940, 2013; HEK293T NGFI-A luciferase reporter; inhibition, % at 8.6 µM; actives 0.7% (n = 370,000); COUP transcription factor 2 (Homo sapiens), P24468;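 active = inhibition above a per-plate cutoff, mean inhibition of test wells between control levels plus 3 SD, cut at about 38% in these data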;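 note: cells cotransfected with COUP-TFII expression vector driving the NGFI-A reporter; 0% = median of COUP-TF2 test wells and 100% = reporter-only cells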
NR2E3 ag-2: inhibitors of NR2E3-RetCOR corepressor binding, primary screen, NR2E3 agonist project, biochemical, TR-FRET, GST-NR2E3, biotin-RetCOR; 1536-well; actives 0.12% (n = 320,000); inhibition of corepressor binding, % at 4.78 µM;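 active = percent inhibition above the cutoff of mean plus 3 SD of all tested compounds, set per screening campaign, cut at about 20% in these data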;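 note: 0% = DMSO wells and 100% = biotin wells as full block of FRET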
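System: GST-NR2E3 and biotin-RetCOR proteins; probe or stimulus: 7 nM biotin-RetCOR; doses: compound at 4.8 µM, single dose; schedule: Compound–protein incubation for 5 h at 4 °C; detection: time-resolved FRET; read-out: percent inhibition; controls: biotin wells as high control, 0.6% DMSO wells as low control; format: 1536-well plates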
GalR3 antag: GalR3 antagonists in HEK293 cells, primary screen, cell-based, fluorescence readout; HEK293 GalR3-CNG cAMP membrane potential fluorescence; galR3 body fused to GalR1 C-terminus; actives 0.44% (n = 360,000); inhibition, % at 3 µM; AID 651719, 2012; Galanin receptor type 3 (Homo sapiens), O60755;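 active = inhibition above the screen-wide average plus 3 SD, cut at about 13% in these data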;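 note: forskolin and galanin both at EC90 stimulate the cells; cAMP rise reported by CNG channel membrane potential dye signal; 0% = forskolin plus galanin with DMSO and 100% = forskolin alone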
VP16 Luc counter: Gal4-VP16 luciferase reporter inhibitors, counter-screen for COUP-TFII antagonist project, cell-based, luminescence, HEK293; shares compounds with NR2F2 inh; actives 25% (n = 2,500); inhibition, % at 8.5 µM; AID 687007, 2013; in the data active = inhibition above about 13%
NR2F2 inh conf: NR2F2 transcriptional activity inhibitors, confirmation, cell-based, luciferase reporter, HEK293, triplicate; inhibition, % at 8.5 µM; AID 687008, 2013; HEK293 NGFI-A luciferase reporter, luminescence; shares compounds with NR2F2 inh; actives 45% (n = 2,500);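 active = mean inhibition over three repeats above a set limit taken from the earlier primary screen, cut at about 38% in these data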;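 note: 100% = cells given the luciferase reporter alone without the COUP-TF2 vector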
The depositor's hits bear a star; i = inactive; nt = not tested or not shown; ! = not active in a repeat.

SMILES	NR2E3 ag-1	CHT block	CHT allo act	NR2F2 inh	NR2E3 ag-2	GalR3 antag	VP16 Luc counter	NR2F2 inh conf
COc1ccc(C(=O)NCCc2ccc(C)cc2)cc1OC1CCN(C(C)=O)CC1	-2	i	i	7	4	-6	nt	nt
CCN(CC)CCN1CCn2c3c(c4cc(C)ccc42)CCCC31 (stereo not given)	-24	i	i	-20	-1	-3	nt	nt
COc1ccc(-c2cc(C3CCN(c4ccc(C(C)=O)cc4[N+](=O)[O-])CC3)[nH]n2)cc1	73*	i	i	42*	0	-9	-3	19
O=S1(=O)c2c(NCc3ccco3)cccc2Oc2ccccc2CN1Cc1cn(Cc2ccc(C(F)(F)F)cc2)nn1	nt	nt	nt	3	nt	nt	nt	nt
O=C(NCCc1ccc2c(c1)OCO2)c1cc(-c2ccccc2)c(N2CCOCC2)s1	nt	nt	nt	-4	nt	nt	nt	nt
Cc1ccc(CN2CCCCC(NC(=O)c3ccc(F)c(F)c3)C2=O)cc1 (stereo not given)	nt	nt	nt	1	nt	nt	nt	nt
Cc1ccc(C(=O)c2cc([N+](=O)[O-])ccc2N2CC(C)OC(C)C2)cc1 (stereo not given)	13	i	i	12	-2	-3	nt	nt
COc1cc2c(c(OC)c1)[C@H](/C=C/c1ccccc1)[C@@H]([C@H](O)CO)OC2	nt	nt	nt	20	nt	nt	nt	nt
O=S1(=O)c2c(cccc2N2CCC[C@H]2CO)O[C@@H]2CCN1C2	nt	nt	nt	-15	nt	nt	nt	nt
CC1Cc2cc(-c3csc(NC(=O)Cc4cccs4)n3)ccc2N1S(C)(=O)=O (stereo not given)	10	i	i	81*	-3	10	-2	85*
O=S1(=O)CC2c3ccccc3CN2CN1C1CCCC1 (stereo not given)	nt	nt	nt	9	nt	nt	nt	nt
CCNS(=O)(=O)c1ccc(CCC(=O)N2CCN(c3ccccc3)CC2)cc1	-13	i	i	43*	-5	-6	9	4
O=C(NCCc1ccc(F)cc1)c1ccc(Cl)c(S(=O)(=O)N2CCOCC2)c1	6	nt	nt	40*	-1	-5	-10	8
COc1ccc(S(=O)(=O)/N=C2/C=CC(=O)C(C)=C2C)cc1	-19	i	i	nt	-1	nt	nt	nt
CC(=O)Nc1sc2c(c1-c1nc3ccccc3s1)CCCN(C(C)C)C2	nt	nt	nt	45*	nt	nt	-9	-70
C#CC1(O)C2C=C(OC)C(=O)C1C(c1ccccc1)C2C (stereo not given)	nt	nt	nt	-13	nt	nt	nt	nt
COc1ccc(C=C2CS(=O)(=O)CC(=Cc3ccc(OC)cc3)C2=O)cc1	9	nt	nt	71*	nt	-2	47*	65*
CC(C)CC(N)c1csc(Nc2ncccn2)n1 (stereo not given)	-13	nt	nt	43*	nt	-4	-41	17
O=C(Nc1ccc(S(=O)(=O)N2CCCC2)cc1)c1cccs1	-5	i	i	0	-4	-6	nt	nt
COc1cc(C(=O)Nc2scc(-c3ccc(Br)cc3)c2C(=O)O)cc(OC)c1OC	-12	i	i	-23	-1	-8	nt	nt
OC1(Cc2ccccc2)CCN(c2ncnc3sccc23)CC1	nt	nt	nt	71*	nt	nt	-1	62*
CC(C)C(NC(=O)Nc1ccccc1)C(=O)Nc1cccc(S(=O)(=O)N(C)C)c1 (stereo not given)	-6	i	i	-1	4	-9	nt	nt
CCOc1ccc(S(=O)(=O)Nc2cnc3ccccc3c2)cc1	99*	i	i	43*	0	-9	-3	30
C#Cc1cccc(OC[C@@H](O)CN2CCC(C(O)(c3ccccc3)c3ccccc3)CC2)c1	nt	nt	nt	-8	nt	nt	nt	nt
COc1ccc(C(=O)Nc2ccccc2C(=O)NC(Cc2ccc(O)cc2)C(=O)NNC(=O)c2ccc(C)cc2)cc1 (stereo not given)	-34	i	i	2	6	4	nt	nt
SMILES	NR2E3 ag-1	CHT block	CHT allo act	NR2F2 inh	NR2E3 ag-2	GalR3 antag	VP16 Luc counter	NR2F2 inh conf
CCC(C)(C)c1ccc(OCCCC[n+]2cccc(C)c2)c(C(C)(C)CC)c1	10	nt	nt	62*	nt	1	3	38*
COc1ccccc1-c1cc2nc(-c3ccccc3)cc(N3CCN(C(=O)c4ccco4)CC3)n2n1	-6	nt	nt	94*	nt	-6	13	76*
Cc1cs/c(=N/C(=S)Nc2ccccc2)n1C	-162	i	i	-65	7	7	nt	nt
CCOc1ccc(-n2c(SCC(=O)Nc3ccccc3-c3ccccc3)nnc2-c2ccncc2)cc1	nt	nt	nt	7	nt	nt	nt	nt
CCOC(=O)[C@@]12CCCC=C1N(CCc1ccc(Cl)cc1)C(=O)[C@H]2CC(=O)N1CCCC1	nt	nt	nt	44*	nt	nt	7	40*
O=C(O[C@H]1CC[C@@]23CCCN2C(=O)CCC[C@H]3C1)N1CCOCC1	nt	nt	nt	-4	nt	nt	nt	nt
COc1cccc(NC(=O)Nc2nc(-c3ccc(OC)c(OC)c3)cs2)c1	4	i	i	73*	2	-9	72*	100*
CCCOc1ccc(NC(=O)CC2C(=O)N(C)C(=S)N2Cc2cccs2)cc1 (stereo not given)	-6	i	i	-3	-1	-2	nt	nt
Cc1ccc(NC(=O)C2CCN(S(=O)(=O)c3ccc4c(c3)CC(C)N4C(=O)C3CCC3)CC2)nc1 (stereo not given)	3	i	i	45*	0	0	-1	27
O=C(Nc1cc([N+](=O)[O-])ccc1N1CCCC1)c1ccccc1	4	i	i	19	-3	-2	nt	nt
COc1cc(CC(=O)Nc2cccc(S(=O)(=O)N(C)c3ccccc3)c2)cc(OC)c1OC	45	nt	nt	39*	nt	-2	7	20
O=C(CSc1nnc(-c2cccnc2)n1Cc1ccco1)Nc1cc(Cl)ccc1F	nt	nt	nt	-9	nt	nt	nt	nt
CCc1cccc(NC(=O)Cc2ccc(OC)c(OC)c2)c1	-5	i	i	40*	0	1	12	32
COc1ccc(NC(=O)c2cc([N+](=O)[O-])ccc2O)cc1	31	i	i	69*	-1	-11	39*	61*
